Blank lines part the entries; values can stand above or below the compound they belong to. Active and inactive are the calls of the source. No cut-off for these calls is given here. Numbered stars: 1 amine (or outer) side, 2 acyl side, 3 side chain; on linkers, the order of the positions; unused ones are H or OH. Bridge positions count the residues as written; N and C are the ends. Square brackets hold non-standard residues; d marks the D form. Peptide text beside a SMILES is read from it. I, II: the chains in the order shown. ξ: configuration not given here. Gly(N(CH2)2(3-indolyl)) = O=C(O)CNCCc1c[nH]c2ccccc12; Gly(N-piperonyl) = O=C(O)CNCc1ccc2c(c1)OCO2; X1 = CC(c1ccccc1)N(CC(=O)[*:2])[*:1]; NFurfurylGly = O=C(O)CNCc1ccco1; NAllylGly = C=CCNCC(=O)O; Nleu = CC(C)CNCC(=O)O; Nlys = NCCCCNCC(=O)O; ξK = NCCCCC(N)C(=O)O; Ahx = NCCCCCC(=O)O; Nme = COCCNCC(=O)O; βAla = NCCC(=O)O
What was measured:
[1] = molecular target: T1, Vascular endothelial growth factor receptor 2 (Homo sapiens, UniProt P35968); assay: Binding affinity to human recombinant VEGFR2 extracellular domain by ELISA like binding assay
T1 sequence (P35968 whole entry, the tested form may be a part): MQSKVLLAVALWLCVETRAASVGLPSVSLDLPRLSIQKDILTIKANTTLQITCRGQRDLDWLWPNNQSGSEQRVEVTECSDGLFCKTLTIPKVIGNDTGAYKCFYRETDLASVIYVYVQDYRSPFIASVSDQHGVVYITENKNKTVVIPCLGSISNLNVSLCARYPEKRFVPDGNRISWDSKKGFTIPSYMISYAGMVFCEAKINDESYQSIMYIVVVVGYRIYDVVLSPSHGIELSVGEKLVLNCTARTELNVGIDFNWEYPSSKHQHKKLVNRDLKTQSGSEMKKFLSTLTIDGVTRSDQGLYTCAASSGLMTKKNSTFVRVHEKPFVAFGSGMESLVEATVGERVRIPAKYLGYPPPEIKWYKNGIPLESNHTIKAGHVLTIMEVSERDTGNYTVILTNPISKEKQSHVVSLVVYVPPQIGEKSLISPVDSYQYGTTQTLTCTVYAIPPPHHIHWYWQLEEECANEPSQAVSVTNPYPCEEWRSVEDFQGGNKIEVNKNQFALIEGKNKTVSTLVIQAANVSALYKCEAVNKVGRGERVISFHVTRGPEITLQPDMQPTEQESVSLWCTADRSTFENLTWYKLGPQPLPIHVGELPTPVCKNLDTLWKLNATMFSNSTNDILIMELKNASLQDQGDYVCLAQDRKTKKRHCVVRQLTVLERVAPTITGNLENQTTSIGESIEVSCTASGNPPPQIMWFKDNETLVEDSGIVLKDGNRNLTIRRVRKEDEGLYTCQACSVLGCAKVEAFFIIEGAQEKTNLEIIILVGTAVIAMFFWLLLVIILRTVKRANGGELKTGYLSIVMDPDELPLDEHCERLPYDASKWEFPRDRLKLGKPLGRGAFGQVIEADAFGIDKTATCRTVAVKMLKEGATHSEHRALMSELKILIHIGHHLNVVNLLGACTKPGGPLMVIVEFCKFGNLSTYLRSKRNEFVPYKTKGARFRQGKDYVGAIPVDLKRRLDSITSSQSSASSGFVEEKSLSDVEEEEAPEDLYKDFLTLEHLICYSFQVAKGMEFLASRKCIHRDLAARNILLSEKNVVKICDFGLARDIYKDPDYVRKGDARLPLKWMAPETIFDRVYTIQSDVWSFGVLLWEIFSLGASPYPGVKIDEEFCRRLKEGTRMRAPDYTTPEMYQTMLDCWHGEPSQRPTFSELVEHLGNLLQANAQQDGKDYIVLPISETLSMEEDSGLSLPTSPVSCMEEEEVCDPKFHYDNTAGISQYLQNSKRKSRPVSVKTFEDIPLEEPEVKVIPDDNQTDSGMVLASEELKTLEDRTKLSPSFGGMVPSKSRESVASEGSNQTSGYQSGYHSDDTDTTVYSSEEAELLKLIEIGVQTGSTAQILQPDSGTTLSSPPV
Method in brief: (§1)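 Plates coated overnight at 4 °C with recombinant human VEGFR ECD at 1 µg/mL in carbonate buffer pH 9.5, then washed and blocked. Serial dilutions of FITC-labelled peptoid in blocking buffer or TBST were added for 1 h at room temperature. After five PBS washes, retained fluorescence was read at 520 nm. KD was taken from the titration.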

[2] = molecular target: Vascular endothelial growth factor receptor 1 (Homo sapiens) (UniProt P17948); assay: Binding affinity to human recombinant VEGFR1(1-3) N terminal domain by ELISA like binding assay; method in brief: as §1
Vascular endothelial growth factor receptor 1 (Homo sapiens), sequence (P17948 whole entry, the tested form may be a part): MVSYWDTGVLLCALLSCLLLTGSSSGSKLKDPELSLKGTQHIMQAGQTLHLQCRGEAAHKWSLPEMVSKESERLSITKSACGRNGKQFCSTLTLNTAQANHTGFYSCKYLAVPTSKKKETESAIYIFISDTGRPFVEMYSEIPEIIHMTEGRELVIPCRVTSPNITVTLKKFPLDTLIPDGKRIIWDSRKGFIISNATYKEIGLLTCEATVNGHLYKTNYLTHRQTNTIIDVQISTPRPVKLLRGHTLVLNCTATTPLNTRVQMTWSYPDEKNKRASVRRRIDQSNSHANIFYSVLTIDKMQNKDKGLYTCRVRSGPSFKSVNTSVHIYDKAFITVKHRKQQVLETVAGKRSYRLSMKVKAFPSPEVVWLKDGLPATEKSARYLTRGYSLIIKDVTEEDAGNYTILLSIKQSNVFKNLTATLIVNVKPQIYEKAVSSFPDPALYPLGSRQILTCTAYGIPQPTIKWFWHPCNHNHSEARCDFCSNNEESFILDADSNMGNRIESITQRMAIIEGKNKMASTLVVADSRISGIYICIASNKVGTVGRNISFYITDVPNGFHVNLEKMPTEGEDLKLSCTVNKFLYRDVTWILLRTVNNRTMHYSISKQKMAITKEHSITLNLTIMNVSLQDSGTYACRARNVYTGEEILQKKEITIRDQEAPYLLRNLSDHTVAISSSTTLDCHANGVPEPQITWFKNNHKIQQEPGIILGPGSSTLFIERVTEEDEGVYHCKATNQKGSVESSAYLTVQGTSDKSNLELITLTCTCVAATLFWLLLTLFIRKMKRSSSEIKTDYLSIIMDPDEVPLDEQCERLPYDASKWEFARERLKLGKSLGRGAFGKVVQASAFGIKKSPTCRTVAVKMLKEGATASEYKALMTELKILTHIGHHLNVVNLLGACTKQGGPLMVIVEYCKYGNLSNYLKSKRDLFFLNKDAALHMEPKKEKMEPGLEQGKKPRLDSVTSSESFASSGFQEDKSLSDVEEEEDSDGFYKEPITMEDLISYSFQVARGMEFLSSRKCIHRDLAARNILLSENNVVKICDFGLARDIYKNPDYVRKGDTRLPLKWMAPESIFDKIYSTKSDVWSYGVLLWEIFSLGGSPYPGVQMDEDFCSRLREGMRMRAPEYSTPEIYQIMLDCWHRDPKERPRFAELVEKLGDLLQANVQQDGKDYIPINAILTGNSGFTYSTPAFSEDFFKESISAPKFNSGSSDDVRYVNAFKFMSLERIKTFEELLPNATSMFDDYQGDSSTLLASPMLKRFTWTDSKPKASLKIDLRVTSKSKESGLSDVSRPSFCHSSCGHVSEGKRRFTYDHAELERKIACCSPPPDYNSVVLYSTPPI

[3] = molecular target: Vascular endothelial growth factor receptor 1 (Homo sapiens) (UniProt P17948); assay: Binding affinity to human recombinant VEGFR1 extracellular domain by ELISA like binding assay; method in brief: as §1
[4] = molecular target: T1, Vascular endothelial growth factor receptor 2; assay: Displacement of GU40C-FITC form human recombinant VEGFR2 extracellular domain by ELISA like binding assay
[5] = molecular target: T1, Vascular endothelial growth factor receptor 2; assay: Displacement of fluorescein-labeled GU40C4 from human recombinant VEGFR2 extracellular domain by ELISA like binding assay

Structure (SMILES): CC(C)CN(CC(=O)N(CCCCN)CC(=O)N(CCCCN)CC(N)=O)C(=O)CN(CCCCN)C(=O)CN(CC(C)C)C(=O)CN(CCCCN)C(=O)CN(Cc1ccco1)C(=O)CN(CCCCN)C(=O)CNCCc1c[nH]c2ccccc12 (H-[Gly(N(CH2)2(3-indolyl))][Nlys][NFurfurylGly][Nlys][Nleu][Nlys][Nleu][Nlys][Nlys]-NH2)
Kd [1]: 1000 nM
Activity [2]: Active
Activity [3]: Active
Activity [4]: Active

Structure (SMILES): C=CCN(CC(=O)N(CC(=O)N(CCCCN)CC(=O)N(CCCCN)CC(N)=O)CC(C)C)C(=O)CN(CC(C)C)C(=O)CN(Cc1ccc2c(c1)OCO2)C(=O)CN(CCc1c[nH]c2ccccc12)C(=O)CN(CCCCN)C(=O)CNCCCCN (H-[Nlys][Nlys][Gly(N(CH2)2(3-indolyl))][Gly(N-piperonyl)][Nleu][NAllylGly][Nleu][Nlys][Nlys]-NH2)
Activity [1]: Active
Activity [2]: Active
Activity [3]: Active
Activity [4]: Active

Structure (SMILES): C=CCN(CC(=O)N(CCc1c[nH]c2ccccc12)CC(=O)N(CCCCN)CC(=O)N(CC(=O)N(CCCCN)CC(=O)N(CCCCN)CC(N)=O)CC(C)C)C(=O)CN(CC(C)C)C(=O)CN(CCOC)C(=O)CNCCCCN (H-[Nlys][Nme][Nleu][NAllylGly][Gly(N(CH2)2(3-indolyl))][Nlys][Nleu][Nlys][Nlys]-NH2)
Activity [1]: Active
Activity [2]: Active
Activity [3]: Active
Activity [4]: Active

The remaining lines, values ahead:

Activity [1]: Active
Activity [2]: Active
Activity [3]: Active
Activity [4]: Active
Structure (SMILES): CC(C)CN(CC(=O)N(CCCCN)CC(=O)N(CCCCN)CC(N)=O)C(=O)CN(CCCCN)C(=O)CN(Cc1ccc2c(c1)OCO2)C(=O)CN(CCCCN)C(=O)CN(CC(C)C)C(=O)CN(Cc1ccc2c(c1)OCO2)C(=O)CNCCCCN (H-[Nlys][Gly(N-piperonyl)][Nleu][Nlys][Gly(N-piperonyl)][Nlys][Nleu][Nlys][Nlys]-NH2)

Kd [1]: 1000 nM
Activity [2]: Active
Activity [3]: Active
Activity [4]: Active
Structure (SMILES): CC(C)CN(CC(=O)N(CCCCN)CC(=O)N(CC(=O)N(CC(=O)N(CCCCN)CC(=O)N(CC(=O)N(CCCCN)CC(=O)N(CCCCN)CC(N)=O)CC(C)C)Cc1ccc2c(c1)OCO2)C(C)c1ccccc1)C(=O)CNCCCCN (configuration not stated) (H-[Nlys][Nleu][Nlys][X1][Gly(N-piperonyl)][Nlys][Nleu][Nlys][Nlys]-NH2)

Activity [1]: Active
Activity [5]: Active
Structure (SMILES): CC(C)CN(CC(=O)N(CCCCN)CC(=O)N(CC(=O)N(CC(=O)N(CCCCN)CC(=O)N(CC(=O)N(CCCCN)CC(=O)N(CCCCN)CC(=O)NCCCCCC(=O)NCCC(=O)NC(CCCCNC(=O)CN(CCCCN)C(=O)CN(CCCCN)C(=O)CN(CC(C)C)C(=O)CN(CCCCN)C(=O)CN(Cc1ccc2c(c1)OCO2)C(=O)CN(C(=O)CN(CCCCN)C(=O)CN(CC(C)C)C(=O)CNCCCCN)C(C)c1ccccc1)C(N)=O)CC(C)C)Cc1ccc2c(c1)OCO2)C(C)c1ccccc1)C(=O)CNCCCCN (configuration not stated) (I: H-[Nlys][Nleu][Nlys][X1][Gly(N-piperonyl)][Nlys][Nleu][Nlys][Nlys][Ahx][βAla][ξK]-NH2 / II: H-[Nlys][Nleu][Nlys][X1][Gly(N-piperonyl)][Nlys][Nleu][Nlys][Nlys]; amide I:12-II:C)
